Measurements taken from ChEMBL document CHEMBL3352325, “Synthesis and biological evaluation of novel aniline-derived asiatic acid derivatives as potential anticancer agents” (Eur J Med Chem, 2014).
Calls of active or inactive are those of the source. The rule behind the calls is not given here.

Columns and labels:
HepG2 [1] = assay: Induction of apoptosis in human HepG2 cells assessed as necrotic cells at 20 uM after 12 hrs by flow cytometry (reference value: 2.3 %); format: functional
Outline: (§1)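 HepG2 cells treated 12 h at 10 or 20 µM, with untreated control. Stained with annexin V-FITC plus PI for 30 min at 25 °C in the dark. Quadrant percentages read by flow cytometry.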

HepG2 [2] = assay: Induction of apoptosis in human HepG2 cells assessed as change in morphology at 20 uM after 12 to 24 hrs using JC-1 staining by fluorescence microscopy; format: functional, cell-based
Outline: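 HepG2 cells treated at 20 µM for 12 or 24 h, with untreated 24 h control. Incubated with JC-1 (5 µg/ml) at 37 °C for 20 min, rinsed in PBS. Green (515–545 nm) and red (570–600 nm) emission imaged by fluorescence microscopy; depolarization taken as a rise in green/red ratio.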

HepG2 [3] = assay: Induction of apoptosis in human HepG2 cells assessed as decrease in Bcl-2 level after 24 hrs by Western blot analysis; format: functional, cell-based
Outline: (§2)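 HepG2 cells grown to 80–90% confluence, then kept 12 h in 0.1% FCS RPMI 1640. Exposed 24 h at 5, 10 or 20 µM. Cell extracts run on SDS-polyacrylamide gels, transferred to nitrocellulose and probed with primary antibodies against cytochrome c, Bax, Bcl-2, caspase-9, caspase-3 and cleaved PARP.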

HepG2 [4] = assay: Induction of apoptosis in human HepG2 cells assessed as necrotic cells at 10 uM after 12 hrs by flow cytometry (reference value: 2.3 %); format: functional; outline: as §1
HepG2 [5] = assay: Induction of apoptosis in human HepG2 cells assessed as accumulation of cytochrome c in cytosol at 5 to 20 uM after 24 hrs by Western blot analysis; format: functional, cell-based; outline: as §2
HepG2 [6] = assay: Cell cycle arrest in human HepG2 cells assessed as accumulation at G1 phase at 20 uM after 12 hrs using propidium iodide staining by flow cytometry (reference value: 41.51 %); format: functional
HepG2 [7] = assay: Induction of apoptosis in human HepG2 cells assessed as increase in caspase-9 level at 5 to 20 uM after 24 hrs by Western blot analysis; format: functional, cell-based; outline: as §2
HepG2 [8] = assay: Induction of apoptosis in human HepG2 cells assessed as early apoptotic cells at 10 uM after 12 hrs by flow cytometry (reference value: 2.1 %); format: functional; outline: as §1
HeLa = assay: Cytotoxicity against human HeLa cells after 48 hrs by MTT assay; format: functional, cell-based
Outline: (§3)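 Cells grown in medium with 10% heat-inactivated FBS, 5% CO2, 37 °C. Compounds given in medium with 1% DMSO at 1.25–20 graded concentrations; 1% DMSO medium served as control. MTT (5 mg/mL) added, formazan dissolved in DMSO, absorbance read at 570/630 nm. Survival expressed relative to negative control. IC50 by Bliss method (n=5), at least three independent experiments, mean ± SD.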

HepG2 [9] = assay: Induction of apoptosis in human HepG2 cells assessed as increase in Bax level after 24 hrs by Western blot analysis; format: functional, cell-based; outline: as §2
HepG2 [10] = assay: Induction of apoptosis in human HepG2 cells assessed as condensation of nucleus using hoechst staining at 20 uM after 12 to 24 hrs by fluorescence microscopy; format: functional, cell-based
Outline: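 HepG2 cells on coverslips treated at 20 µM for 12 or 24 h, with untreated 24 h control. Fixed in 4% paraformaldehyde for 10 min, then stained with Hoechst 33258 for 5 min. Nuclei viewed by fluorescence microscopy at 350 nm excitation and 460 nm emission.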

HepG2 [11] = assay: Induction of apoptosis in human HepG2 cells assessed as late apoptotic cells at 20 uM after 12 hrs by flow cytometry (reference value: 6.9 %); format: functional; outline: as §1
NCI-H460 = assay: Cytotoxicity against human NCI-H460 cells after 48 hrs by MTT assay; format: functional, cell-based; conditions: NCI-H460, 48 h; outline: as §3
HepG2 [12] = assay: Cytotoxicity against human HepG2 cells after 48 hrs by MTT assay; format: functional, cell-based; conditions: HepG2, 48 h; outline: as §3
HepG2 [13] = assay: Cell cycle arrest in human HepG2 cells assessed as accumulation at S phase at 20 uM after 24 hrs using propidium iodide staining by flow cytometry (reference value: 52.28 %); format: functional
HepG2 [14] = assay: Induction of apoptosis in human HepG2 cells assessed as change in membrane integrity using acridine orange/ethidium bromide staining at 20 uM after 12 to 24 hrs by fluorescence microscopy; format: functional, cell-based
Outline: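 HepG2 cells on coverslips treated with 20 µM in medium with 10% FBS for 12 or 24 h, with untreated 24 h control. Stained with AO/EB and examined by fluorescence microscopy: green = live, green-yellow = early apoptotic, orange = late apoptotic or necrotic.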

HepG2 [15] = assay: Induction of apoptosis in human HepG2 cells assessed as early apoptotic cells at 20 uM after 12 hrs by flow cytometry (reference value: 2.1 %); format: functional; outline: as §1
HepG2 [16] = assay: Induction of apoptosis in human HepG2 cells assessed as caspase-8 expression at 20 uM by qRT-PCR analysis; format: functional, cell-based; conditions: TDE = time-dependent effect
Outline: (§4)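 Total RNA extracted from HepG2 cells […]. Transcripts quantified by real-time RT-PCR, with Ct values normalized to actin by the ΔCt method. Run in triplicate per group.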

HepG2 [17] = assay: Induction of apoptosis in human HepG2 cells assessed as increase in caspase-3 level at 5 to 20 uM after 24 hrs by Western blot analysis; format: functional, cell-based; outline: as §2
HepG2 [18] = assay: Induction of apoptosis in human HepG2 cells assessed as generation of intracellular ROS at 20 uM after 12 to 24 hrs by fluorescence microscopy; format: functional, cell-based
Outline: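 HepG2 cells treated at 20 µM for 12 or 24 h, with untreated 24 h control. Loaded with 20 µM DCFH-DA in cell-free medium at 37 °C for 30 min in the dark, then washed in PBS. DCF fluorescence imaged by fluorescence microscopy at 485 nm excitation and 538 nm emission.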

HepG2 [19] = assay: Induction of apoptosis in human HepG2 cells assessed as late apoptotic cells at 10 uM after 12 hrs by flow cytometry (reference value: 6.9 %); format: functional; outline: as §1
HUVEC = assay: Cytotoxicity against human HUVEC cells after 48 hrs by MTT assay; format: cell-based; outline: as §3
HepG2 [20] = assay: Cell cycle arrest in human HepG2 cells assessed as accumulation at G1 phase at 20 uM after 24 hrs using propidium iodide staining by flow cytometry (reference value: 41.51 %); format: functional
HepG2 [21] = assay: Induction of apoptosis in human HepG2 cells assessed as caspase-3 expression at 20 uM by qRT-PCR analysis; format: functional, cell-based; conditions: TDE = time-dependent effect; outline: as §4
[22] = Cytotoxicity against human SMMC-7404 cells after 48 hrs by MTT assay; format: functional, cell-based; conditions: SMMC-7404, 48 h; outline: as §3
HepG2 [23] = assay: Cell cycle arrest in human HepG2 cells assessed as accumulation at G2 phase at 20 uM after 12 hrs using propidium iodide staining by flow cytometry (reference value: 6.20 %); format: functional
HepG2 [24] = assay: Cell cycle arrest in human HepG2 cells assessed as accumulation at S phase at 20 uM after 12 hrs using propidium iodide staining by flow cytometry (reference value: 52.28 %); format: functional
MGC-803 = assay: Cytotoxicity against human MGC803 cells after 48 hrs by MTT assay; format: functional, cell-based; conditions: MGC-803, 48 h; outline: as §3
HepG2 [25] = assay: Cell cycle arrest in human HepG2 cells assessed as accumulation at G2 phase at 20 uM after 24 hrs using propidium iodide staining by flow cytometry (reference value: 6.20 %); format: functional
HepG2 [26] = assay: Induction of apoptosis in human HepG2 cells after 12 hrs by flow cytometry; format: functional, cell-based; outline: as §1

With `C[C@H]1[C@H](C)CC[C@]2(C(=O)Nc3cccc(F)c3)CC[C@]3(C)C(=CC(=O)[C@@H]4[C@@]5(C)C[C@@H](O)[C@H](O)[C@@](C)(CO)[C@@H]5CC[C@]43C)[C@H]12` the Activity (HepG2 [1]) was 2.6%, the Activity (HepG2 [2]) was “Active” and the Activity (HepG2 [3]) was “Dose-dependent effect”. For the same compound, the Activity (HepG2 [4]) was 2.2%, the Activity (HepG2 [5]) was “Active” and the Activity (HepG2 [6]) was 55.29%. For the same compound, the Activity (HepG2 [7]) was “Active”, the Activity (HepG2 [8]) was 7.2% and the IC50 (HeLa) was 28.2 µM. The Activity (HepG2 [9]) was “Dose-dependent effect”, the Activity (HepG2 [10]) was “Active” and the Activity (HepG2 [11]) was 9%. The IC50 (NCI-H460) was 23.6 µM, the IC50 (HepG2 [12]) was 5.97 µM and the Activity (HepG2 [13]) was 28.86%. For the same compound, the Activity (HepG2 [14]) was “Active”, the Activity (HepG2 [15]) was 25% and the Activity (HepG2 [16]) was “tde”. The Activity (HepG2 [17]) was “Active”, the Activity (HepG2 [18]) was “Active” and the Activity (HepG2 [19]) was 6.6%. The IC50 (HUVEC) was over 100 µM, the Activity (HepG2 [20]) was 65.58% and the Activity (HepG2 [21]) was “tde”. It also gave an IC50 [22] of 14.1 µM, an Activity (HepG2 [23]) of 6.09% and an Activity (HepG2 [24]) of 38.62%. The IC50 (MGC-803) was 14.3 µM, the Activity (HepG2 [25]) was 5.56% and the Activity (HepG2 [26]) was “Dose-dependent effect”.
